Experimental data as given in article PMC3383025 (Molecular Cancer Therapeutics, 2009).
Where “and” joins values, the source holds several entries; their conditions need not be identical. Equal entries are not always repeated. Where two headings read alike, the source gives them in different places.

What was measured:
LAPC-4 = assay: Clonogenic survival assay; assay type: cell-based, human; conditions: loss of 50% clonogenic ability after 48 h exposure
LNCaP cells [1] = assay: Intracellular free Ca+2; assay type: cell-based, human; conditions: for Intracellular free calcium: 10 min after exposure to 1 µmol/L, starting concentration ~40 nmol/L
AR protein = assay: Western blot analysis of AR protein; assay type: cell-based, human; conditions: LNCaP cells; for AR Protein (% of control): after 24 h of exposure to 1 µmol/L
[2] = cited from earlier work
CWR22Rv1 = assay: Clonogenic survival assay; assay type: cell-based, human; conditions: loss of 50% clonogenic ability after 48 h exposure
LNCaP = assay: Clonogenic survival assay; assay type: cell-based, human; conditions: for Killing ability LD50: loss of 50% clonogenic ability after 48 h exposure; for CC50: read-out: Cell death of LNCaP LC50
VCaP = assay: Clonogenic survival assay; assay type: cell-based, human; conditions: loss of 50% clonogenic ability after 48 h exposure
MDA-PC-2b = assay: Clonogenic survival assay; assay type: cell-based, human; conditions: loss of 50% clonogenic ability after 48 h exposure
[3] = system: AR-specific protein synthesis; assay type: cell-based, human
Method in brief: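 LNCaP cells exposed to 1 µmol/L test compound for 6 or 24 h, then pulsed with S³⁵-methionine for 30 min before lysis. AR was immunoprecipitated from an aliquot of the labelled total protein with N-20 anti-AR antibody and Protein-A agarose beads, then Western blotted. AR-associated radioactivity was captured on X-ray film and quantitated by imaging.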

[4] = molecular target: rabbit skeletal muscle SERCA pump (Oryctolagus cuniculus, UniProt P04191); assay: SERCA pump activity inhibition; assay type: biochemical
AR mRNA = AR mRNA by reverse transcription-PCR; assay type: cell-based, human; conditions: LNCaP, LAPC-4 and CWR22Rv1 cells; 1 µmol/L TG, various times
LNCaP cells [5] = conditions: over the next 18 to 36 hours after return to baseline; cited from earlier work
[6] = system: androgen ablation refractory human prostate cancer lines; assay: Clonogenic survival assay, each of the five lines; assay type: cell-based; conditions: LNCaP, LAPC-4, VCaP, MDA-PCa-2b, CWR22Rv1
Method in brief: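 Clonogenic survival of each prostate cancer line after 48 h exposure to a concentration series of test compound. LD₅₀ is the nmol/L concentration causing 50% loss of clonogenic ability.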

total protein synthesis = assay: Total protein synthesis, S35-methionine incorporation; assay type: cell-based, human; conditions: LNCaP; at 24 hours post-TG exposure
Method in brief: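 LNCaP cells were treated for 6 or 24 h (1 µmol/L test compound) and labelled with S³⁵-methionine for 30 min before lysis. Incorporation was measured as TCA-precipitable counts and expressed per cell as percent of incorporation in exponentially growing untreated cells.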

[7] = system: IRE1-dependent XBP-1 processing; assay: ER stress: IRE1-dependent XBP-1/venus processing, fluorescent cells; assay type: cell-based, human
LNCaP cells [8] = assay: Percentage of cells in cycle, Ki67 flow cytometry; assay type: cell-based, human; conditions: TG exposure, untreated 91% ± 2%

rabbit skeletal muscle SERCA pump, sequence (P04191 1-994 isoform P04191-2): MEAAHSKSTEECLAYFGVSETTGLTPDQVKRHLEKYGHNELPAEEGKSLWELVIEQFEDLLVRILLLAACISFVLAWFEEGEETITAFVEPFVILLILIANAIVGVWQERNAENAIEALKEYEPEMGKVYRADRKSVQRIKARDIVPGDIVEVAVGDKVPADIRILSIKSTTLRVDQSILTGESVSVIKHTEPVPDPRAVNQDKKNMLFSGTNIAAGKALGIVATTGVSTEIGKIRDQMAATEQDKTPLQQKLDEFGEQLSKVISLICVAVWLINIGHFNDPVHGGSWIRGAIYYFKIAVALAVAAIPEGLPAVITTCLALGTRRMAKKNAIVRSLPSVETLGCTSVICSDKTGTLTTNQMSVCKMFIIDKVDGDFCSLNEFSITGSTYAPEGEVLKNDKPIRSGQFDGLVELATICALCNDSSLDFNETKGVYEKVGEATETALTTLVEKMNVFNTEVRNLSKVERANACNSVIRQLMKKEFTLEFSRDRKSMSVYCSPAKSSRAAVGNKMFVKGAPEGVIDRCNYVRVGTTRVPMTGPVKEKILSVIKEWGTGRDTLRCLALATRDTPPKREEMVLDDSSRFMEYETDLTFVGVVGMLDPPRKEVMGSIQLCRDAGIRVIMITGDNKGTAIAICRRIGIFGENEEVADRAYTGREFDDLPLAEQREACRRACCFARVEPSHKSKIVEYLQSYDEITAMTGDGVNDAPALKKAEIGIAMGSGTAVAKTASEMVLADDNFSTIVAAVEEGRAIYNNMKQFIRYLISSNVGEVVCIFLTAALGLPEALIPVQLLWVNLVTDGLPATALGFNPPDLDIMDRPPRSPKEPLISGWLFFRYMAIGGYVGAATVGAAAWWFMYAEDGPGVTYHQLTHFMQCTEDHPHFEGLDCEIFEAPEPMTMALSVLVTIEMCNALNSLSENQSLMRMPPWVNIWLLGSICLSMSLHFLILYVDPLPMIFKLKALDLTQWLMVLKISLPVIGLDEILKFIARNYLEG

Molecule | Killing ability LD50 (LAPC-4) [nmol/L] | Intracellular free calcium (LNCaP cells [1]) [nmol/L] | AR Protein (% of control) (AR protein) | host toxicity on systemic administration [2] | Killing ability LD50 (CWR22Rv1) [nmol/L] | Killing ability LD50 (LNCaP; LNCaP) | CC50 (LNCaP; after 48 h of exposure) [nM] | Killing ability LD50 (VCaP) [nmol/L] | Killing ability LD50 (MDA-PC-2b) [nmol/L] | other results
C/C=C(/C)C(=O)O[C@H]1C(C)=C2[C@H]([C@@H]1OC(=O)CCCCCCC)[C@@](C)(OC(C)=O)C[C@H](OC(=O)CCCCCCCCCCCN)[C@@]1(O)[C@H]2OC(=O)[C@@]1(C)O [Analog 12ADT, 8-O-(12-dodecanyl)-8-O-debutanoyl TG] | 80 ± 19 | 369 ± 23 | 14 ± 3 % of control | cannot be given systemically without host toxicity | 85 ± 27 | 55 ± 12 nmol/L | 55 ± 12 | 67 ± 25 | 95 ± 35 | 
C/C=C(/C)C(=O)O[C@H]1C(C)=C2[C@H]([C@@H]1OC(=O)CCCCCCC)[C@@](C)(OC(C)=O)C[C@H](OC(=O)CCCCCCCCCCCNC(=O)C[C@H](N)C(=O)O)[C@@]1(O)[C@H]2OC(=O)[C@@]1(C)O [Analog D12ADT, asparty-12ADT] | 55 ± 9 | 385 ± 40 | 11 ± 6 % of control |  | 39 ± 7 | 40 ± 12 nmol/L | 40 ± 12 | 70 ± 18 | 51 ± 12 | 
C/C=C(/C)C(=O)O[C@H]1C(C)=C2[C@H]([C@@H]1OC(=O)CCCCCCC)[C@@](C)(OC(C)=O)C[C@H](OC(=O)CCC)[C@@]1(O)[C@H]2OC(=O)[C@@]1(C)O [TG, Thapsigargin, reference compound] | 25 ± 6 | 441 ± 35 | 10 ± 2 % of control | cannot be given systemically without host toxicity | 38 ± 9 | 10 nmol/L and 10 ± 5 nmol/L |  | 20 ± 7 | 43 ± 12 | decrease in rate of AR-specific protein synthesis ([3]; LNCaP cells, 1 µmol/L TG): > 90%; inhibition of AR-specific protein synthesis ([3]; LNCaP, at 24 hours post-TG exposure): > 90%; initial increase in Cai (LNCaP cells [1]; from ~40 nmol/L, within minutes): > 300 nmol/L; depletion of AR protein (AR protein; by 24 hours of TG exposure): 90%; IC50 [4]: 13 ± 2 nM; change in AR mRNA (AR mRNA): no change; delayed sustained increase in Cai (LNCaP cells [5]): > 1 µmol/L; CC50 (LNCaP; Homo sapiens, LNCaP, 48 h): 10 ± 5 nM; LD50 for each of the lines [6]: < 100 nmol/L; inhibition of general protein synthesis (total protein synthesis): > 60%; percent of fluorescent (ER-stressed) cells ([7]; XBP-1/venus-transfected LNCaP and CWR22Rv1, 500 µmol/L TG, by 24 hours): > 80%; Ki67+ cells (LNCaP cells [8]; 24 hours): 25% ± 8%; Ki67+ cells (LNCaP cells [8]; 48 hours): > 10%
alanyl-12ADT [Analog A12ADT] | 28 ± 7 | 410 ± 45 | 15 ± 4 % of control |  | 38 ± 11 | 8 ± 4 nmol/L | 8 ± 4 | 23 ± 9 | 40 ± 6 | 
leucyl-12ADT [Analog L12ADT] | 32 ± 9 | 414 ± 44 | 8 ± 4 % of control |  | 34 ± 16 | 14 ± 8 nmol/L | 14 ± 8 | 25 ± 11 | 42 ± 5 | cells with IRE1-dependent XBP-1 processing (flow cytometric GFP) ([7]; LNCaP, 500 nmol/L, within 24 h): all cells
